The results in this text go back to ChEMBL document CHEMBL3297685, “Carbonic anhydrase inhibitors: Synthesis, molecular docking, cytotoxic and inhibition of the human carbonic anhydrase isoforms I, II, IX, XII with novel benzenesulfonamides incorporating pyrrole, pyrrolopyrimidine and fused pyrrolopyrimidine moieties” (Bioorg Med Chem, 2014).

pIC50, pKi: −log10 of the molar value.

For experiment [1], the system named is MCF7. The experiment is described as follows: Cytotoxicity against human MCF7 cells assessed as cell survival at 100 uM after 48 hrs by SRB assay. The conditions noted are these: MCF7, 48 h, read-out: Survival. (In general: In SRB staining, fixed cells bind dye roughly in proportion to their protein.)
Experiment [2] relates to MCF7. The experiment is described as follows: Cytotoxicity against human MCF7 cells assessed as cell survival at 25 uM after 48 hrs by […]. In kind it is functional. The note with it: MCF7, 48 h, read-out: Survival. The method in brief:
(§1)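 MCF-7 human breast tumour cells seeded at 10^4 cells/well and left 24 h to attach. Compounds in DMSO added at 10, 25, 50 or 100 µM, triplicate wells per concentration, 48 h at 37 °C, 5% CO2. Cells fixed and stained 30 min with 0.4% SRB in 1% acetic acid, bound dye recovered in Tris-EDTA, absorbance read. Surviving fraction reported.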

Experiment [3] concerns MCF7. Description: Cytotoxicity against human MCF7 cells assessed as cell survival at 50 uM after 48 hrs by […]. The conditions noted are these: MCF7, 48 h, read-out: Survival. It counts as functional. Summed up:
as §1

The test system of experiment [4] is MCF7. The experiment is described as follows: Cytotoxicity against human MCF7 cells assessed as reduction in cell survival after 48 hrs by MTT assay. The conditions noted are these: MCF7, 48 h. Background: Tetrazolium assays rely on reduction of a dye to a coloured formazan, in cell work by metabolically active cells.
The subject of experiment [5] is MCF7. Description: Cytotoxicity against human MCF7 cells assessed as cell survival at 10 uM after 48 hrs by […]. The note with it: MCF7, 48 h, read-out: Survival. It counts as functional. The method in brief:
as §1

The target of a further experiment is Carbonic anhydrase 9 (Homo sapiens, UniProt Q16790). Description: Inhibition of human recombinant carbonic anhydrase 9 preincubated for 15 mins by stopped-flow CO2 hydrase assay.

`CC(=O)N1C(=O)/C(=N\n2cnc3c(c(-c4ccc(Br)cc4)cn3-c3ccc(S(N)(=O)=O)cc3)c2=N)c2ccccc21`: the viability at 100 µM in the experiment with MCF7 [1] came to 32.6%. The viability at 25 µM in the experiment on MCF7 [2] is 28.7%. The viability at 50 µM with MCF7 [3] was found to be 25.9%. Further, the pIC50 (in general, the negative decadic logarithm of the IC50, by convention in mol/L) in the experiment on MCF7 [4] is 5.12. For the same molecule, the viability at 10 µM with MCF7 [5] is 34.2%.
For `N=c1c2c(-c3ccc(Br)cc3)cn(-c3ccc(S(N)(=O)=O)cc3)c2ncn1N`, the viability at 100 µM in the experiment with MCF7 [1] came to 26.8%. In addition, the viability at 25 µM in the experiment on MCF7 [2] came out at 30.9%. In addition, in the experiment on MCF7 [3], the viability at 50 µM was determined as 22.7%. For the same molecule, the pIC50 in the experiment with MCF7 [4] was 5.14. The viability at 10 µM in the experiment with MCF7 [5] was 33%. The pKi (in general, −log10 of the Ki, conventionally taken in molar units) at Carbonic anhydrase 9 was 8.57.
For the molecule `NS(=O)(=O)c1ccc(-n2cc(-c3ccc(Br)cc3)c3c2N=CN2NC(=O)CN=C32)cc1`, the viability at 100 µM in the experiment with MCF7 [1] is 36.2%. For the same molecule, the viability at 25 µM in the experiment on MCF7 [2] is 35.8%. Also, the viability at 50 µM in the experiment with MCF7 [3] amounted to 33.7%. Moreover, the pIC50 with MCF7 [4] was 5.09. For the same molecule, the viability at 10 µM in the experiment on MCF7 [5] stood at 39.3%.
`CCO/C=N/c1c(C#N)c(-c2ccc(Br)cc2)cn1-c1ccc(S(N)(=O)=O)cc1`: the viability at 100 µM in the experiment on MCF7 [1] is 25.6%. The viability at 25 µM with MCF7 [2] turned out to be 29.4%. Besides, the viability at 50 µM in the experiment on MCF7 [3] came out at 24.6%. Further, in the experiment on MCF7 [4], the pIC50 is 5.12. For the same molecule, the viability at 10 µM in the experiment on MCF7 [5] was 34%. In addition, the pKi on Carbonic anhydrase 9 was 8.41.
Take `CC1=NN2C=Nc3c(c(-c4ccc(Br)cc4)cn3-c3ccc(S(N)(=O)=O)cc3)C2=NC(c2ccccc2)=C1`: the viability at 100 µM in the experiment on MCF7 [1] was 28%. Moreover, the viability at 25 µM in the experiment with MCF7 [2] was determined as 30.6%. Moreover, the viability at 50 µM in the experiment with MCF7 [3] amounted to 27.7%. Besides, in the experiment on MCF7 [4], the pIC50 is 5.14. For the same molecule, in the experiment with MCF7 [5], the viability at 10 µM was determined as 30.3%. Moreover, the pKi at Carbonic anhydrase 9 is 8.44.
As to `CCOC(=O)c1nc2c3c(-c4ccc(Br)cc4)cn(-c4ccc(S(N)(=O)=O)cc4)c3ncn2n1`, in the experiment on MCF7 [1], the viability at 100 µM is 30.9%. The viability at 25 µM with MCF7 [2] is 28.1%. Moreover, the viability at 50 µM in the experiment on MCF7 [3] was 27.4%. In the experiment on MCF7 [4], the pIC50 was 5.14. In the experiment on MCF7 [5], the viability at 10 µM worked out at 30.5%. Besides, at Carbonic anhydrase 9, the pKi is 8.57.
On to `N#Cc1c(N)nn2cnc3c(c(-c4ccc(Br)cc4)cn3-c3ccc(S(N)(=O)=O)cc3)c12`, for which the viability at 100 µM with MCF7 [1] was 22.1%. The viability at 25 µM with MCF7 [2] was 29.2%. Also, in the experiment with MCF7 [3], the viability at 50 µM was determined as 21.3%. Further, the pIC50 in the experiment on MCF7 [4] is 5.12. Moreover, in the experiment on MCF7 [5], the viability at 10 µM is 34.7%. Besides, the pKi on Carbonic anhydrase 9 was 8.62.
For the molecule `C/C(CC(=O)c1ccccc1)=N/n1cnc2c(c(-c3ccc(Br)cc3)cn2-c2ccc(S(N)(=O)=O)cc2)c1=N`, the viability at 100 µM in the experiment on MCF7 [1] amounted to 30.1%. The viability at 25 µM in the experiment with MCF7 [2] amounted to 33.3%. For the same molecule, in the experiment with MCF7 [3], the viability at 50 µM was determined as 25.1%. Also, in the experiment with MCF7 [4], the pIC50 is 5.11. In the experiment on MCF7 [5], the viability at 10 µM amounted to 38.1%. For the same molecule, at Carbonic anhydrase 9, the pKi was 8.55.
For `N#CC1=C(N)N=C2c3c(-c4ccc(Br)cc4)cn(-c4ccc(S(N)(=O)=O)cc4)c3N=CN2N=C1`, in the experiment with MCF7 [1], the viability at 100 µM was 37.9%. The viability at 25 µM in the experiment on MCF7 [2] was determined as 38%. Further, the viability at 50 µM with MCF7 [3] was 40.1%. Also, the pIC50 in the experiment on MCF7 [4] is 5.09. The viability at 10 µM with MCF7 [5] was 38.2%. Further, at Carbonic anhydrase 9, the pKi was 8.51.
For the molecule `CCOC(=O)C1=C(N)N=C2c3c(-c4ccc(Br)cc4)cn(-c4ccc(S(N)(=O)=O)cc4)c3N=CN2N=C1`, the viability at 100 µM in the experiment with MCF7 [1] turned out to be 39.1%. For the same molecule, in the experiment with MCF7 [2], the viability at 25 µM was 37.7%. The viability at 50 µM in the experiment with MCF7 [3] came to 35.3%. Besides, the pIC50 with MCF7 [4] is 5.11. Also, the viability at 10 µM in the experiment with MCF7 [5] was 37.2%. Moreover, on Carbonic anhydrase 9, the pKi is 8.52.
Consider `CCOC(=O)n1c(=O)nc2c3c(-c4ccc(Br)cc4)cn(-c4ccc(S(N)(=O)=O)cc4)c3ncn21`, for which the viability at 100 µM in the experiment on MCF7 [1] was 21.6%. In addition, in the experiment on MCF7 [2], the viability at 25 µM stood at 31.1%. In the experiment with MCF7 [3], the viability at 50 µM was determined as 23.2%. Moreover, in the experiment on MCF7 [4], the pIC50 is 5.12. Also, the viability at 10 µM with MCF7 [5] came to 36.1%. Further, the pKi on Carbonic anhydrase 9 was 8.59.
With `NS(=O)(=O)c1ccc(-n2cc(-c3ccc(Br)cc3)c3c2ncn2[nH]c(=O)c(=O)nc32)cc1`, in the experiment with MCF7 [1], the viability at 100 µM came out at 35.8%. Moreover, the viability at 25 µM in the experiment with MCF7 [2] worked out at 36.6%. Also, the viability at 50 µM in the experiment on MCF7 [3] stood at 35%. Also, in the experiment with MCF7 [4], the pIC50 is 5.06. Besides, the viability at 10 µM in the experiment with MCF7 [5] was 43.6%. Besides, at Carbonic anhydrase 9, the pKi was 6.49.
On to `CC1=CC(C)=NN2C=Nc3c(c(-c4ccc(Br)cc4)cn3-c3ccc(S(N)(=O)=O)cc3)C2=N1`, for which, in the experiment with MCF7 [1], the viability at 100 µM turned out to be 37.5%. Also, in the experiment on MCF7 [2], the viability at 25 µM turned out to be 28.5%. In addition, in the experiment on MCF7 [3], the viability at 50 µM came to 33.2%. In the experiment with MCF7 [4], the pIC50 was 5.11. Also, the viability at 10 µM with MCF7 [5] turned out to be 38%. Further, the pKi at Carbonic anhydrase 9 was 7.30.
For the molecule `CCOC(=O)Cc1nc2c3c(-c4ccc(Br)cc4)cn(-c4ccc(S(N)(=O)=O)cc4)c3ncn2n1`, the viability at 100 µM with MCF7 [1] turned out to be 33.5%. For the same molecule, the viability at 25 µM in the experiment with MCF7 [2] came out at 41%. The viability at 50 µM with MCF7 [3] was 34.8%. Also, in the experiment with MCF7 [4], the pIC50 was 5.05. Also, the viability at 10 µM in the experiment on MCF7 [5] is 42.6%. Moreover, the pKi at Carbonic anhydrase 9 is 8.52.
With `NS(=O)(=O)c1ccc(-n2cc(-c3ccc(Br)cc3)c3c2ncn2nc4c5ccccc5nc-4nc32)cc1`, the viability at 100 µM in the experiment with MCF7 [1] stood at 38.1%. Also, the viability at 25 µM in the experiment on MCF7 [2] worked out at 33.8%. In addition, in the experiment with MCF7 [3], the viability at 50 µM came out at 31.5%. Besides, the pIC50 in the experiment on MCF7 [4] was 5.11. Besides, in the experiment with MCF7 [5], the viability at 10 µM was 34.7%.
The matching figures for `NS(=O)(=O)c1ccc(-n2cc(-c3ccc(Br)cc3)c3c2ncn2nnnc32)cc1`: 21.6%, 29.4%, 25.4%, 5.11 and 34.8%.
For `CC(=O)Cc1nc2c3c(-c4ccc(Br)cc4)cn(-c4ccc(S(N)(=O)=O)cc4)c3ncn2n1`, the viability at 100 µM in the experiment with MCF7 [1] was determined as 35%. The viability at 25 µM with MCF7 [2] was found to be 39.9%. For the same molecule, the viability at 50 µM with MCF7 [3] stood at 36.5%. The pIC50 with MCF7 [4] was 5.05. The viability at 10 µM with MCF7 [5] was 40%. For the same molecule, the negative-log Ki (pKi) at Carbonic anhydrase 9 was 8.51.
`COc1cccc2c1C(=O)c1c(O)c3c(c(O)c1C2=O)C[C@@](O)(C(=O)CO)C[C@@H]3O[C@H]1C[C@H](N)[C@H](O)[C@H](C)O1` [DOXORUBICIN]: the viability at 100 µM in the experiment with MCF7 [1] stood at 26.6%. Further, the viability at 25 µM in the experiment on MCF7 [2] stood at 30.9%. Also, the viability at 50 µM in the experiment with MCF7 [3] is 25.1%. Further, the viability at 10 µM in the experiment with MCF7 [5] stood at 31.4%.
As for `N#Cc1c(-c2ccc(Br)cc2)cn(-c2ccc(S(N)(=O)=O)cc2)c1N`, the viability at 100 µM with MCF7 [1] amounted to 25.5%. For the same molecule, the viability at 25 µM in the experiment with MCF7 [2] is 27.3%. For the same molecule, the viability at 50 µM in the experiment with MCF7 [3] came to 23.3%. For the same molecule, the pIC50 in the experiment on MCF7 [4] was 5.12. In addition, the viability at 10 µM with MCF7 [5] came to 32.7%. On Carbonic anhydrase 9, the pKi is 8.20.
